Series [1] can be described thus: Half life in rat at 1 mg/kg, iv and 2 mg/kg, po. Type of series: ADME, organism-based. As to conditions: in vivo.
The target of a further series is T1, Xaa-Pro dipeptidase (Homo sapiens, UniProt P12955).
T1 sequence (P12955 whole entry): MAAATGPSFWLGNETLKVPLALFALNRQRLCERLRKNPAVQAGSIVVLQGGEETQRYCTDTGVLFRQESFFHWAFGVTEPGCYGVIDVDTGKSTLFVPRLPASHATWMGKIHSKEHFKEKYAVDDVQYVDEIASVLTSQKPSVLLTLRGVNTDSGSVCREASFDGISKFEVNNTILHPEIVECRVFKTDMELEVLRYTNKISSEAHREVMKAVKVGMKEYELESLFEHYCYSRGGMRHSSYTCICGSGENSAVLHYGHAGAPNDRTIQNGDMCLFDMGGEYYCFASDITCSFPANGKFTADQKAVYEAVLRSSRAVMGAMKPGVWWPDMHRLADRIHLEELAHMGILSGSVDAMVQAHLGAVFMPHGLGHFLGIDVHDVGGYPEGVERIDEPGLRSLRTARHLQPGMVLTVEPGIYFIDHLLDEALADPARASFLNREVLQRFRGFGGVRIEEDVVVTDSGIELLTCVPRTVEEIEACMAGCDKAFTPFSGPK
The series can be described thus: Inhibition of prolidase.

In another series the target is T2, Prolyl endopeptidase FAP (Homo sapiens, UniProt Q12884).
T2 sequence (Q12884 whole entry): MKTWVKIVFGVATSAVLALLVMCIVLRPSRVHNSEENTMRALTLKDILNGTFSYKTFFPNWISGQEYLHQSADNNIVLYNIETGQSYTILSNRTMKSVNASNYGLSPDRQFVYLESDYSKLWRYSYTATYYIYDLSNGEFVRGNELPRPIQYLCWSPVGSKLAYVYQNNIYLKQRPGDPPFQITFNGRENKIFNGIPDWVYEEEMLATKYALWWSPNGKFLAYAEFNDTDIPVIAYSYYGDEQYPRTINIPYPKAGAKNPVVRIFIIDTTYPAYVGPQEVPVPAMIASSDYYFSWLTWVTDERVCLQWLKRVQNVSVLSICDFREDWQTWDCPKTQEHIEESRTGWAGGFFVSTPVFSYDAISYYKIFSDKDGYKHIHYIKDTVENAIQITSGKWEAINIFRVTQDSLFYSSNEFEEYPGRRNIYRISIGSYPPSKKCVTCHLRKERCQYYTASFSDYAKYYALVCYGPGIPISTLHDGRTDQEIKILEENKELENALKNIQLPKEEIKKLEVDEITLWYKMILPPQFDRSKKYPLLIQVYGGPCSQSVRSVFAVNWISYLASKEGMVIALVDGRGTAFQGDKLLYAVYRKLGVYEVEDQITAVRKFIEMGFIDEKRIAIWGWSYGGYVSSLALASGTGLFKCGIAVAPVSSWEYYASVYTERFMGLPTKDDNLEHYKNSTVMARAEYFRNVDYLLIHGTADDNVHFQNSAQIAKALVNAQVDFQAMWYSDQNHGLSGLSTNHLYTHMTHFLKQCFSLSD
The series can be described thus: Inhibition of FAP.

Series [2] is described as follows: (§1) Oral bioavailability in rat at 2 mg/kg. It is filed as ADME, organism-based. As to conditions: in vivo.
The target in a further series is Dipeptidyl peptidase 2 (Homo sapiens, UniProt Q9UHL4). The series can be described thus: Inhibition of QPP.
Series [3] can be described thus: Cmax in rat at 2 mg/kg, po. Type of series: ADME, organism-based. Also noted: dose 2 mg/kg, route oral. As to conditions: in vivo.
A short description of series [4]: Oral bioavailability in mouse. Type of series: ADME, organism-based. As to conditions: in vivo.
For the next series, the target named is Dipeptidyl peptidase 9 (Homo sapiens, UniProt Q86TI2). The series can be described thus: Inhibition of DPP9.
Series [5] can be described thus: Plasma clearance in rat at 1 mg/kg, iv and 2 mg/kg, po. Type of series: ADME, organism-based.
The target in another series is Dipeptidyl peptidase 8 (Homo sapiens, UniProt Q6V1X1). The series can be described thus: Inhibition of DPP8.
Series [6] can be described thus: Oral bioavailability in Zucker fa/fa rat. It is filed as ADME, organism-based. As to conditions: in vivo.
The target of series [7] is Dipeptidyl peptidase 4 (Homo sapiens, UniProt P27487).
For a further series, the target named is Xaa-Pro aminopeptidase 1 (Homo sapiens, UniProt Q9NQW7). The series can be described thus: Inhibition of amino peptidase P.
Another series relates to Rattus norvegicus. The description is as §1. Type of series: ADME, organism-based. As to conditions: in vivo.
A short description of series [8]: Plasma clearance in monkey at 1 mg/kg, iv and 2 mg/kg, po. Type of series: ADME, organism-based, Macaca mulatta. As to conditions: rhesus monkey.
Series [9] is described as follows: Oral bioavailability in dog at 2 mg/kg. As to conditions: in vivo. It is filed as ADME, organism-based, Canis lupus familiaris.
The nature of series [10]: Half life in monkey at 1 mg/kg, iv and 2 mg/kg, po. Type of series: ADME, organism-based, Macaca mulatta. As to conditions: rhesus monkey, in vivo.
Series [11] deals with Mus musculus. The series can be described thus: Reduction of dextrose induced blood glucose excursion in mouse at 1 mg/kg. Type of series: functional. Further details: scale not given: the % may be the effect or the level left. An outline of the steps:
(§2)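 Lean mice received a single oral dose of the compound 60 min before an oral dextrose challenge (5 g/kg) in an oral glucose tolerance test. The read-out was the reduction of the dextrose-induced blood glucose excursion. Data are mean ± SEM, n = 7 per group.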

The nature of series [12]: Cmax in monkey at 2 mg/kg, po. It is filed as ADME, organism-based, Macaca mulatta. Also noted: dose 2 mg/kg, route oral. As to conditions: rhesus monkey, in vivo.
For series [13], the target named is Dipeptidyl peptidase 4 (Mus musculus, UniProt P28843). The series can be described thus: Inhibition of mouse DPP4.
In the next series the test system is Plasma. The series can be described thus: Drug level in mouse plasma at 1 mg/kg. It is filed as ADME, organism-based. As to conditions: in vivo. Also noted: dose 1 mg/kg. The procedure, abridged:
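Lean mice, oral OGTT: single oral dose given 60 min before an oral dextrose challenge (5 g/kg). Plasma was sampled 20 min after dextrose for compound concentration, alongside plasma DPP-4 activity and active GLP-1. Values are mean ± SEM, n = 7 per group.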

The nature of series [14]: Cmax in dog at 2 mg/kg, po. It is filed as ADME, organism-based, Canis lupus familiaris. Also noted: dose 2 mg/kg, route oral. As to conditions: in vivo.
Series [15] concerns Mus musculus. The series can be described thus: Reduction of dextrose induced blood glucose excursion in mouse at 0.1 mg/kg. Also noted: scale not given: the % may be the effect or the level left. It is filed as functional. The procedure, abridged: as §2
The nature of series [16]: Plasma clearance in dog at 1 mg/kg, iv and 2 mg/kg, po. It is filed as ADME, organism-based, Canis lupus familiaris.
The nature of series [17]: Oral bioavailability in monkey at 2 mg/kg. Type of series: ADME, organism-based, Macaca mulatta. As to conditions: rhesus monkey, in vivo.
Series [18] in a line: Half life in dog at 1 mg/kg, iv and 2 mg/kg, po. Type of series: ADME, organism-based, Canis lupus familiaris. As to conditions: in vivo.

As usually defined, the half-life is how long it takes for the measured level to halve. In general, IC50 refers to the concentration that gives 50% inhibition. The term bioavailability denotes the share of a dose that reaches the circulation, judged against a reference dose that is usually intravenous. One may read the Cmax as the highest concentration seen after dosing.

Dipeptidyl peptidase 4 (Homo sapiens, UniProt P27487), sequence (P27487 whole entry): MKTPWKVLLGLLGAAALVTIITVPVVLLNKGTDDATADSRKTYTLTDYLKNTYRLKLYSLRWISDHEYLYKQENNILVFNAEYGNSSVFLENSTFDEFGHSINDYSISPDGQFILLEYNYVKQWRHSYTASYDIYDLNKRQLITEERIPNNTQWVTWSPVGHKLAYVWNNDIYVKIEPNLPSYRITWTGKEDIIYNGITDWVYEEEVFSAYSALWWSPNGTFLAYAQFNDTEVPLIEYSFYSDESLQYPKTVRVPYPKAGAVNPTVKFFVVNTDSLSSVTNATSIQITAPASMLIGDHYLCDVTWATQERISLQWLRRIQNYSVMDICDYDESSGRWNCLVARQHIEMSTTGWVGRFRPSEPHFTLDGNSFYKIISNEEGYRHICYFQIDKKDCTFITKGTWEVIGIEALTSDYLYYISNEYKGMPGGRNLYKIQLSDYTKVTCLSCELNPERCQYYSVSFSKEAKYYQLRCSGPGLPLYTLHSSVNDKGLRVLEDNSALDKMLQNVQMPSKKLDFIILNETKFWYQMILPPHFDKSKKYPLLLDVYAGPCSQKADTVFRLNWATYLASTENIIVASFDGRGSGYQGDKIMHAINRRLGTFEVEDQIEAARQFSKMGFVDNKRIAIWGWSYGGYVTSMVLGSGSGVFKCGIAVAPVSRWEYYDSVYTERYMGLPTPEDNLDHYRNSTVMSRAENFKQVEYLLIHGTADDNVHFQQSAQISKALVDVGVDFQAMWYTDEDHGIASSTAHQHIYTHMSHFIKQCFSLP
Dipeptidyl peptidase 8, sequence (Q6V1X1 whole entry): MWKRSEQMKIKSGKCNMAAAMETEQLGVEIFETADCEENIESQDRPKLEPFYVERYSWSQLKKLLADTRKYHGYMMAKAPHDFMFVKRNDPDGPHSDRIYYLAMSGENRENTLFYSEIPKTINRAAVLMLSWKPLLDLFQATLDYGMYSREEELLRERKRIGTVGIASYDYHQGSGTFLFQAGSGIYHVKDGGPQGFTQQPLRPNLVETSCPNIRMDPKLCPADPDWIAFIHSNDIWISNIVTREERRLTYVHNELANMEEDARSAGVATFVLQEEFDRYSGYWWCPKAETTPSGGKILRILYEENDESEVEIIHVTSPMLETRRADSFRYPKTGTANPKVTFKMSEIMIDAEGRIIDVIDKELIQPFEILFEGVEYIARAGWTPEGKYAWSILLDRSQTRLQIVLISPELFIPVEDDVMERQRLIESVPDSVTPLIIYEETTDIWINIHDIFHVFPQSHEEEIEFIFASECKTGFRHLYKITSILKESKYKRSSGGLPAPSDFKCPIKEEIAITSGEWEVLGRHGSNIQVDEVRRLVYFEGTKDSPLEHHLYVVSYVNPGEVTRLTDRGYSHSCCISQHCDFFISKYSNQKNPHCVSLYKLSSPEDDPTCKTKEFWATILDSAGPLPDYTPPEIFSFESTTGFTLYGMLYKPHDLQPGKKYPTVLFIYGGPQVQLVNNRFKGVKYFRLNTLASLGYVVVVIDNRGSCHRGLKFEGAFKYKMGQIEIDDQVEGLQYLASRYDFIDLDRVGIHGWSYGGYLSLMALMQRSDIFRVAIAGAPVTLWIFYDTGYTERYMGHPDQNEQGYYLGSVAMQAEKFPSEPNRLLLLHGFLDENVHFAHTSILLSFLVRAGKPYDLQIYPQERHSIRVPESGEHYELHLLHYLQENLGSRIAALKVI
Dipeptidyl peptidase 9, sequence (Q86TI2 whole entry): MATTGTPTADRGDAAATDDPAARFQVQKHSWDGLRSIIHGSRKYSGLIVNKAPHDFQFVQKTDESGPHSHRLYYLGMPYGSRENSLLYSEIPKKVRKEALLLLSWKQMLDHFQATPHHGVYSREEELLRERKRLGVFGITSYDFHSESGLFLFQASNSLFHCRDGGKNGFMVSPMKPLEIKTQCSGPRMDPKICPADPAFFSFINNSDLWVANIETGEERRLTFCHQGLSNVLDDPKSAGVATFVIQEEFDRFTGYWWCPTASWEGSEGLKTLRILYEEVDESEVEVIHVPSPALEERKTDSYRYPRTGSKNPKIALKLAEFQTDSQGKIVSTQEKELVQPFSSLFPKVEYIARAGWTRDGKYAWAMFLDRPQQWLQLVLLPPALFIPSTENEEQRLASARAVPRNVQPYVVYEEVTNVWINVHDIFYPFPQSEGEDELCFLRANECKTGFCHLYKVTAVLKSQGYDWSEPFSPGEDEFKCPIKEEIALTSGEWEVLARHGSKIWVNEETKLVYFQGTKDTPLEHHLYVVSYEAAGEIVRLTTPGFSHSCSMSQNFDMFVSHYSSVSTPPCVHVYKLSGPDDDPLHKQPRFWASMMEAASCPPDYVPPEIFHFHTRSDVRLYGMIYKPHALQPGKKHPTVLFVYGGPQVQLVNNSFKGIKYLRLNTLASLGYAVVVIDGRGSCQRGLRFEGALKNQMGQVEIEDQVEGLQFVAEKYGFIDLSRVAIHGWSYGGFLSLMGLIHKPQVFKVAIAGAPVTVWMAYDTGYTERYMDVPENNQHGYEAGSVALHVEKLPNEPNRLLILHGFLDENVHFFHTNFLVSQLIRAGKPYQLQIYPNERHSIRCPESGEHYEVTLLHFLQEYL
Xaa-Pro aminopeptidase 1, sequence (Q9NQW7 whole entry): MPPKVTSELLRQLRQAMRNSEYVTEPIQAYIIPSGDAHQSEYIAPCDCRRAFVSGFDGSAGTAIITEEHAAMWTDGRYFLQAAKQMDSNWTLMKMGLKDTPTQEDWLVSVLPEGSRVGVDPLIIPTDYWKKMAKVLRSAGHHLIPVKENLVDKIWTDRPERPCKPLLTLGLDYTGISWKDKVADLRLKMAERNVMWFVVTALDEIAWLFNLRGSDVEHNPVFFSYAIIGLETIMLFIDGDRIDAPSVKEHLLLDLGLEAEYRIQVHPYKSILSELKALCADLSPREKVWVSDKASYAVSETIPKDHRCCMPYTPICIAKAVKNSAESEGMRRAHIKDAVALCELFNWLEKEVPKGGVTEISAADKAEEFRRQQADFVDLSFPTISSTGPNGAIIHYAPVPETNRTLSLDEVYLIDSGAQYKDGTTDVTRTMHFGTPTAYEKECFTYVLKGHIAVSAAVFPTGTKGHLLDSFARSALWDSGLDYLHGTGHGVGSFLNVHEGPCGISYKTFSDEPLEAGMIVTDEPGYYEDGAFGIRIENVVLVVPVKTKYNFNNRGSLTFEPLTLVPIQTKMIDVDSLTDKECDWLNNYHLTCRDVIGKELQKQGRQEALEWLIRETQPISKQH
Dipeptidyl peptidase 4 (Mus musculus, UniProt P28843), sequence (P28843 whole entry): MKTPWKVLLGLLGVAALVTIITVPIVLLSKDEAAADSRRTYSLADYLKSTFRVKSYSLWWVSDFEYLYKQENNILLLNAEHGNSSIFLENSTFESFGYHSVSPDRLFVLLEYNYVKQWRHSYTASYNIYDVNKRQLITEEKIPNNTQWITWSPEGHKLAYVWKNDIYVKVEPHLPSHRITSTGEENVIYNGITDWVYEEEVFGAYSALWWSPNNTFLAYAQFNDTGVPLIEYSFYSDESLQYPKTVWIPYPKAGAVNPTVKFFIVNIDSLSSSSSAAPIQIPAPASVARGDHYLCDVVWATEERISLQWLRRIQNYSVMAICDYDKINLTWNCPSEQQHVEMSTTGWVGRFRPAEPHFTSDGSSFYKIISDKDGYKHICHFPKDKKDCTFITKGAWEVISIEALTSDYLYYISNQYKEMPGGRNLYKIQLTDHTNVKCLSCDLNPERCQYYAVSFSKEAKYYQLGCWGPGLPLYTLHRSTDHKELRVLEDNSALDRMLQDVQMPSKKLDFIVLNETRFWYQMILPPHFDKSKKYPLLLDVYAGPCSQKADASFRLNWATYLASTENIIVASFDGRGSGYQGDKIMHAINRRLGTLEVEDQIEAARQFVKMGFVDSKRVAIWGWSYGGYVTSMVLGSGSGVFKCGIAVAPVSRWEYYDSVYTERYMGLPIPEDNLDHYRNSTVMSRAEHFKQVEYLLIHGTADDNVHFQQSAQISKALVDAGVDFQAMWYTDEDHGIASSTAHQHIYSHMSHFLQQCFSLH

`Cl.N[C@@H](CC(=O)N1CCn2c(nnc2C(F)(F)F)[C@H]1Cc1ccc(F)cc1)Cc1cc(F)c(F)cc1F` (mixture of isomers): the half-life in series [1] is 1.5 h. The IC50 against Xaa-Pro dipeptidase is above 10 µM; at Prolyl endopeptidase FAP it was above 10 µM; against Dipeptidyl peptidase 2, 33 µM; at Dipeptidyl peptidase 9, 20 µM; on Dipeptidyl peptidase 8 it was 0.332 µM; at Dipeptidyl peptidase 4 [7], 0.00018 µM. The same compound gave an IC50 at Xaa-Pro aminopeptidase 1 above 10 µM. Also, the bioavailability stood at 76% in [2], 6% in series [4] and 100% in series [6]. In series [3], this compound registered a Cmax of 360 nM. In [5], this compound had a clearance of 29 mL/min/kg.
Take `Cl.N[C@@H](CC(=O)N1CCn2c(nnc2C(F)(F)F)C1C(O)c1ccc(F)cc1)Cc1cc(F)c(F)cc1F` (stereo in doubt; 47b): the half-life in series [1] is 2.6 h. Besides, the IC50 against Xaa-Pro dipeptidase was above 10 µM; against Prolyl endopeptidase FAP, above 10 µM; against Dipeptidyl peptidase 2, 36 µM; against Dipeptidyl peptidase 9, 89 µM; at Dipeptidyl peptidase 8, 0.326 µM; at Dipeptidyl peptidase 4 [7], 0.00032 µM. In addition, the IC50 against Xaa-Pro aminopeptidase 1 was above 10 µM. Further, in series [2], the bioavailability amounted to 8%. The same compound displayed a Cmax in [3] of 20 nM. Moreover, in series [5], the clearance stood at 63 mL/min/kg.
Turning to `Cl.N[C@@H](CC(=O)N1CCn2c(nnc2C(F)(F)F)C1)Cc1cc(F)c(F)cc1F`, in series [1], the half-life is 1.7 h. The IC50 against Xaa-Pro dipeptidase and against Xaa-Pro aminopeptidase 1 was above 10 µM throughout. This compound gave a F with Rattus norvegicus of 76%. Also, in [5], the clearance worked out at 60 mL/min/kg.
With `C[C@@H]1c2nnc(C(F)(F)F)n2CCN1C(=O)C[C@H](N)Cc1cc(F)c(F)cc1F.Cl`, the half-life in series [1] was 2.4 h; in series [10] it was 6 h; in series [18], 8.8 h. Moreover, the IC50 was above 10 µM at Xaa-Pro dipeptidase; above 10 µM against Prolyl endopeptidase FAP; above 100 µM at Dipeptidyl peptidase 2; 0.011 µM at Dipeptidyl peptidase 4 [13]; above 100 µM against Dipeptidyl peptidase 9; 17 µM against Dipeptidyl peptidase 8. Moreover, the values for the 50% inhibitory concentration (IC50) against Dipeptidyl peptidase 4 [7] and at Xaa-Pro aminopeptidase 1 were 0.0043 µM and above 10 µM, respectively. Besides, the bioavailability was 57% in series [2], 91% in [9] and 85% in series [17]. In addition, the clearance in [8] was determined as 29 mL/min/kg; in series [5], 54 mL/min/kg; in [16], 7.8 mL/min/kg. In addition, the Cmax was found to be 133 nM in series [3], 410 nM in series [12] and 756 nM in series [14]. Moreover, the Activity in the series with Mus musculus [11] came out at 55%; in the series on Mus musculus [15] it was 34%. The same compound returned a concentration with Plasma of 190 nM.

The values are drawn from ChEMBL document CHEMBL1140747, “Discovery of potent and selective dipeptidyl peptidase IV inhibitors derived from beta-aminoamides bearing subsituted triazolopiperazines” (J Med Chem, 2008).
